Measurements: ChEMBL document CHEMBL1132976, “Biarylcarbamoylindolines are novel and selective 5-HT(2C) receptor inverse agonists: identification of 5-methyl-1-[[2-[(2-methyl-3-pyridyl)oxy]- 5-pyridyl]carbamoyl]-6-trifluoromethylindoline (SB-243213) as a potential antidepressant/anxiolytic agent” (J Med Chem, 2000)

Key:
[1] = biological target: T1, 5-hydroxytryptamine receptor 2B (Homo sapiens, UniProt P41595); test: Binding affinities towards human cloned 5-hydroxytryptamine 2B receptor in HEK293 cells using [3H]5-HT as radioligand.; format: cell-based
How it was run: (§1)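 Competition binding at human cloned receptors expressed in HEK 293 cells. Radioligands: [3H]ketanserin for 5-HT2A, [3H]5-HT for 5-HT2B, [3H]mesulergine for 5-HT2C. Values are pKi, given as the mean of at least two determinations, each within 0.2 log unit of the mean.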

Rattus norvegicus = test: Dose required to reverse mCPP induced hypolocomotion in rat after oral administration.; format: functional; settings: read-out: ID50 (the source's name)
How it was run: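 Rat hypolocomotion model. The test compound was given orally, and mCPP was given at 7 mg/kg ip 30 min before the test. ID50 (mg/kg po) is the dose that reverses mCPP-induced hypolocomotion by 50%.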

[2] = biological target: 5-hydroxytryptamine receptor 2A (Homo sapiens, UniProt P28223); test: Binding affinity towards human cloned 5-hydroxytryptamine receptor 2A in HEK293 cells, using [3H]ketanserin as radioligand.; format: cell-based; how it was run: as §1
Cytochrome P450 1A2 [3] = biological target: T2, Cytochrome P450 1A2 (Homo sapiens, UniProt P05177); test: Inhibition of heterologously expressed human cytochrome P450 1A2.; format: ADME
T2 sequence (P05177 whole entry): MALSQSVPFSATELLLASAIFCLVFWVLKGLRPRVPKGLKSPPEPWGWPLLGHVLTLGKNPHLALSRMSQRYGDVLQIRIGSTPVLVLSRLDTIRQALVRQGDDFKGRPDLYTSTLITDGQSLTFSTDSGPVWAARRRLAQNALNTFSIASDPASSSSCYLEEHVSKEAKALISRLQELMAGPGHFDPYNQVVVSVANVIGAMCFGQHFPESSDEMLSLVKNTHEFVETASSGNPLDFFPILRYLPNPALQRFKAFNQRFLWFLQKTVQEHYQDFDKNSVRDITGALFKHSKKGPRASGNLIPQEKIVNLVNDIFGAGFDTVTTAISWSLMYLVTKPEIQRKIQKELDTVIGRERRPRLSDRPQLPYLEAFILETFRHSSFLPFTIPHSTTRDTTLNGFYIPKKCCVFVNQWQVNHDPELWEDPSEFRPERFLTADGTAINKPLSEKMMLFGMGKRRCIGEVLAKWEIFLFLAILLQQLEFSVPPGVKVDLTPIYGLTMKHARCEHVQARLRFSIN
How it was run: (§2)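 Heterologously expressed human CYP1A2 in an isoform-selective assay. Substrate: caffeine N3-demethylation at 500 µM, at the substrate Km.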

[4] = biological target: T3, Serotonin 2 receptors; 5-HT2a & 5-HT2c (Homo sapiens) (UniProt P28223+P28335); test: Selectivity index determined from binding affinities of 5-HT2C and 5-HT2A.; format: protein assay
[5] = biological target: T4, 5-hydroxytryptamine receptor 2C (Homo sapiens, UniProt P28335); test: Binding affinity towards human cloned 5-hydroxytryptamine receptor 2C in HEK293 cells, using [3H]mesulergine as radioligand.; format: cell-based; how it was run: as §1
T4 sequence (P28335 whole entry): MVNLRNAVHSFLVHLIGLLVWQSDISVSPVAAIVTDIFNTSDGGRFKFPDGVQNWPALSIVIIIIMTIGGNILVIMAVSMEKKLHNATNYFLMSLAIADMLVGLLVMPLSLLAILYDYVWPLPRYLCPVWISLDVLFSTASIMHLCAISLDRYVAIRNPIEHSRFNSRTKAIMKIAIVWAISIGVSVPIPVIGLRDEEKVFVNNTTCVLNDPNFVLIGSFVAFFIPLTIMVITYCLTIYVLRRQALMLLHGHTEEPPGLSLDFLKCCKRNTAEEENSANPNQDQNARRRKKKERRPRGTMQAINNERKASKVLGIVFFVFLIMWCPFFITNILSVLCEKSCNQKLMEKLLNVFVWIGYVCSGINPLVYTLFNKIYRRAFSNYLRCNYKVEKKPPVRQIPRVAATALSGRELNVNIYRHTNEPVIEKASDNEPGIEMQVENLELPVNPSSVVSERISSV

[6] = biological target: T5, Serotonin receptor (2b and 2c) (Homo sapiens) (UniProt P41595+P28335); test: Selectivity index determined from the binding affinities of 5-HT2C and 5-HT2B.; format: protein assay
[7] = biological target: T1, 5-hydroxytryptamine receptor 2B; test: Displacement of [3H]5-HT from human 5-hydroxytryptamine 2B receptor expressed in HEK293 cells; format: cell-based; how it was run: as §1
[8] = biological target: T5, Serotonin receptor (2b and 2c) (Homo sapiens); test: Selectivity index for binding affinities for 5-HT2C and 5-HT2B receptors; format: protein assay
[9] = biological target: T3, Serotonin 2 receptors; 5-HT2a & 5-HT2c (Homo sapiens); test: Selectivity index for binding affinities for 5-HT2C and 5-HT2A receptors; format: protein assay
Cytochrome P450 2C19 = Cytochrome P450 2C19 (Homo sapiens, UniProt P33261); test: Inhibition of heterologously expressed human cytochrome P450 2C19; format: ADME
Cytochrome P450 1A2 [10] = biological target: T2, Cytochrome P450 1A2; test: Inhibition of heterologously expressed human cytochrome P450 1A2; format: ADME; how it was run: as §2

5-hydroxytryptamine receptor 2A, sequence (P28223 whole entry): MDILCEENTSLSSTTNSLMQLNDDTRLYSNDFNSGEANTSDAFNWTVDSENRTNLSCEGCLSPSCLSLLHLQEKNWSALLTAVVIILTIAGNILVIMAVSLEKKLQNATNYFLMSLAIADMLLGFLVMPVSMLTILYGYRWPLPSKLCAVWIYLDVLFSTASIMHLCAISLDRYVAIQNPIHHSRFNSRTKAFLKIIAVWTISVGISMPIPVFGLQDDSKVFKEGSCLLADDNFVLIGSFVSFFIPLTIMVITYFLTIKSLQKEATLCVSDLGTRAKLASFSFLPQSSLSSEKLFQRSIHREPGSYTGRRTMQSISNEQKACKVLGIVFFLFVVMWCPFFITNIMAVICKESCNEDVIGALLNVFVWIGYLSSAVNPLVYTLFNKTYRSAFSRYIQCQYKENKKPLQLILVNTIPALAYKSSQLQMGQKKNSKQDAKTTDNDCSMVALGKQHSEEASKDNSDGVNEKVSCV
T3 sequence (P28223 whole entry, looked up, one chain of several): as the sequence (P28223 whole entry) above
T1 sequence (P41595 whole entry): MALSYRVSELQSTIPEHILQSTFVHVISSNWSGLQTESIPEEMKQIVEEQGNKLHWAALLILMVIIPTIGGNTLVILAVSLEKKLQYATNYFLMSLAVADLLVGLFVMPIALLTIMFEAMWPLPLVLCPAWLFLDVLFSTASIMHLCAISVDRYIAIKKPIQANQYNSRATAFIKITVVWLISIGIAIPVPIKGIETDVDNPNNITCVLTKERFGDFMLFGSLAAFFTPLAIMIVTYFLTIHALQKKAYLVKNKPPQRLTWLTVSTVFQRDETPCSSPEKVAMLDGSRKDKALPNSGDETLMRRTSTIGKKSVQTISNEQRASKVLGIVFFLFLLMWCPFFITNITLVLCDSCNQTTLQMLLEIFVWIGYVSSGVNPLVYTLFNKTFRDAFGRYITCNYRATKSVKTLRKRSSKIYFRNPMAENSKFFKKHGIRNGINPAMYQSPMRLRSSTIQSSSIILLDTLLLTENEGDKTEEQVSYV
Cytochrome P450 2C19, sequence (P33261 whole entry): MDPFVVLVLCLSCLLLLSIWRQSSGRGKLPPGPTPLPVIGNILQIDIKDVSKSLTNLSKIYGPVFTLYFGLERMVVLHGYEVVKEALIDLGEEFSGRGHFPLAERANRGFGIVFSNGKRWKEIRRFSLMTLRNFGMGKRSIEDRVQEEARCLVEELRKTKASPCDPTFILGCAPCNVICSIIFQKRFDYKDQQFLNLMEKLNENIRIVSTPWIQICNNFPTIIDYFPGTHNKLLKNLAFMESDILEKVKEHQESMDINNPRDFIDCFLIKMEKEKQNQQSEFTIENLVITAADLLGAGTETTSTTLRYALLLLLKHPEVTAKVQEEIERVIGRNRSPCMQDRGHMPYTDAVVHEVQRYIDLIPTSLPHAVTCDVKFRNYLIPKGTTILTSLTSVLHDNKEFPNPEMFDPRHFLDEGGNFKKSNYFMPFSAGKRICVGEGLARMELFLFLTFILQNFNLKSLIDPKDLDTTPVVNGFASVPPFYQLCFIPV

Structure (SMILES) | Ki [1] [nM] | ED50 (Rattus norvegicus) [mg/kg] | Ki [2] [nM] | IC50 (Cytochrome P450 1A2 [3]) [nM] | Selectivity [4] | Ki [5] [nM] | Selectivity [6] | Ki [7] [nM] | inhibition at 1 µM (Cytochrome P450 1A2 [3]) [%] | Selectivity [8] | Selectivity [9] | IC50 (Cytochrome P450 2C19) [nM] | Inhibition (Cytochrome P450 1A2 [3]) [%] | Inhibition (Cytochrome P450 1A2 [10]) [%]
COc1cc2c(cc1C(F)(F)F)N(C(=O)Nc1cc3c(c(-c4cccnc4)c1)OCC3)CC2 | 7.94 | 2 | 251 | 2000 | 500 | 0.501 | 16 |  |  |  |  |  |  | 
COc1cc2c(cc1C(F)(F)F)N(C(=O)Nc1cc(F)c(C)c(-c3cccnc3)c1)CC2 | 7.94 | > 5 | 1580 |  | 1600 | 0.631 | 13 |  |  |  |  |  |  | 
COc1cc2c(cc1C(F)(F)F)N(C(=O)Nc1ccc(Cl)c(-c3cnccc3C)c1)CC2 |  | 1.4 | > 1000 | 11000 | > 1500 | 0.631 |  |  |  |  |  |  |  | 
COc1cc2c(cc1C(F)(F)F)N(C(=O)Nc1cncc(-c3cc(F)cc(F)c3)c1)CC2 |  |  | 1260 |  | 15 | 79.4 | 6 | 501 |  |  |  |  |  | 
COc1cc2c(cc1C(F)(F)F)N(C(=O)Nc1cccc(-c3cccnc3)c1)CC2 | 7.94 | 0.6 | 200 | 4000 | 200 | 1 | 8 |  |  |  |  |  |  | 
COc1cc2c(cc1C(F)(F)F)N(C(=O)Nc1cccc(-c3cnccc3C)c1)CC2 |  | 5 | 251 |  | 400 | 0.631 |  |  | 8 |  |  |  |  | 
COc1cc2c(cc1C(F)(F)F)N(C(=O)Nc1cccnc1)CC2 |  |  |  | 20 | 120 |  |  |  |  |  |  |  |  | 
COc1cc2c(cc1C(F)(F)F)N(C(=O)Nc1ccc(C)c(-c3cnccc3C)c1)CC2 | 3.98 | 1.4 | > 6310 | > 100000 | > 20000 | 0.316 | 12 |  |  |  |  |  |  | 
Cc1cc2c(cc1Cl)N(C(=O)Nc1ccc(Oc3cccnc3C)nc1)CC2 [SB-242084] |  |  |  |  |  |  |  |  |  | 100 | 160 | > 100000 |  | 
COc1cc2c(cc1C(F)(F)F)N(C(=O)Nc1ccc(Oc3cccnc3)nc1)CC2 | 20 | 0.7 | 100 |  | 80 | 1.26 | 16 |  |  |  |  |  |  | 
COc1cc2c(cc1C(F)(F)F)N(C(=O)Nc1cncc(-c3ccc(F)cc3)c1)CC2 |  | 10 | 251 |  | 40 | 6.31 |  | 63.1 |  |  |  |  |  | 
COc1cc2c(cc1C(F)(F)F)N(C(=O)Nc1cncc(-c3c(F)cccc3F)c1)CC2 |  |  | > 10000 |  | > 420 | 25.1 | 4 | 100 |  |  |  |  |  | 
COc1cc2c(cc1C(F)(F)F)N(C(=O)Nc1ccc(C)c(-c3cccnc3)c1)CC2 | 5.01 | 1.6 | 5010 | 7000 | 5000 | 1 | 5 |  |  |  |  |  |  | 
CSc1cc2c(cc1C(F)(F)F)N(C(=O)Nc1cccc(-c3cccnc3)c1)CC2 |  |  | 79.4 |  | 50 | 1.58 | 5 | 7.94 |  |  |  |  |  | 
COc1cc2c(cc1C(F)(F)F)N(C(=O)Nc1cncc(-c3cccnc3)c1)CC2 |  |  | 63.1 |  | 80 | 0.794 | 12 | 10 |  |  |  |  | 77 | 
COc1cc2c(cc1C(F)(F)F)N(C(=O)Nc1ccc(Cl)c(-c3cccnc3)c1)CC2 | 25.1 | 5.5 | 1260 | 73000 | 250 | 5.01 | 5 |  |  |  |  |  |  | 

Structure (SMILES) | Ki [1] [nM] | ED50 (Rattus norvegicus) [mg/kg] | Ki [2] [nM] | IC50 (Cytochrome P450 1A2 [3]) [nM] | Selectivity [4] | Ki [5] [nM] | Selectivity [6] | Ki [7] [nM] | inhibition at 1 µM (Cytochrome P450 1A2 [3]) [%] | Selectivity [8] | Selectivity [9] | IC50 (Cytochrome P450 2C19) [nM] | Inhibition (Cytochrome P450 1A2 [3]) [%] | Inhibition (Cytochrome P450 1A2 [10]) [%]
CCc1cc(NC(=O)N2CCc3cc(OC)c(C(F)(F)F)cc32)cc(-c2cccnc2)c1 | 10 | 1.2 | 200 | 6000 | 320 | 0.631 | 16 |  |  |  |  |  |  | 
COc1cc2c(cc1C(F)(F)F)N(C(=O)Nc1cccc(-c3ccccn3)c1)CC2 |  |  | 501 |  | 25 | 20 |  |  | 3 |  |  |  |  | 
COc1cc2c(cc1C(F)(F)F)N(C(=O)Nc1cncc(-c3ccncc3)c1)CC2 |  |  | 63.1 | 50000 | 100 | 0.631 | 16 | 10 |  |  |  |  |  | 
COc1cc2c(cc1C(F)(F)F)N(C(=O)Nc1cncc(-c3ccccc3)c1)CC2 |  | > 20 | 1580 | 2600 | 320 | 5.01 | 5 | 25.1 |  |  |  |  |  | 
COc1cc2c(cc1C(F)(F)F)N(C(=O)Nc1ccc(-c3cccnc3)cc1)CC2 | 10 | > 10 | 3980 |  | 250 | 15.8 | 0.6 |  |  |  |  |  |  | 
COc1cc2c(cc1C(F)(F)F)N(C(=O)Nc1cc(-c3cccnc3)ccc1F)CC2 | 2000 |  | 7940 |  | 4 | 2000 | 1 |  |  |  |  |  |  | 
COc1cc2c(cc1C(F)(F)F)N(C(=O)Nc1cccc(-c3c(C)ccnc3C)c1)CC2 | 12.6 |  | 200 |  | 80 | 2.51 | 5 |  |  |  |  |  |  | 
COc1cc2c(cc1C(F)(F)F)N(C(=O)Nc1ccc(Oc3cccnc3C)nc1)CC2 | 50.1 | 2.8 | 794 | > 100000 |  | 0.631 |  |  |  | 80 | 1300 |  |  | 
COc1cc2c(cc1C(F)(F)F)N(C(=O)Nc1ccc(-c3ccncc3)cc1)CC2 | 12.6 |  | > 10000 |  | > 2000 | 5.01 | 3 |  |  |  |  |  |  | 
COc1ccc(NC(=O)N2CCc3cc(OC)c(C(F)(F)F)cc32)cc1-c1cccnc1 | 15.8 | 1.2 | 200 |  | 400 | 0.501 | 30 |  |  |  |  |  | 3 | 
CSc1cc2c(cc1C(F)(F)F)N(C(=O)Nc1cccc(-c3ccncc3)c1)CC2 |  |  | 158 |  | 50 | 3.16 | 8 | 25.1 |  |  |  |  |  | 
COc1cc2c(cc1C(F)(F)F)N(C(=O)Nc1cc(Br)cc(-c3cccnc3)c1)CC2 | 20 | 5 | > 1000 | 7000 | > 500 | 2 | 10 |  |  |  |  |  |  | 
COc1cc2c(cc1C(F)(F)F)N(C(=O)Nc1cccc(-c3cccnc3C)c1)CC2 | 15.8 | > 10 | 501 |  | 100 | 5.01 | 3 |  |  |  |  |  |  | 2
COc1cc2c(cc1C(F)(F)F)N(C(=O)Nc1cccc(-c3cccnc3)c1Cl)CC2 | 5.01 |  | 251 |  | 25 | 10 | 0.5 |  |  |  |  |  |  | 
COc1cc2c(cc1C(F)(F)F)N(C(=O)Nc1cccc(-c3cccnc3)c1C)CC2 |  |  | 398 |  | 16 | 25.1 |  |  |  |  |  |  |  | 
COc1cc2c(cc1C(F)(F)F)N(C(=O)Nc1cc(-c3ccccc3)cc(-c3cccnc3)c1)CC2 | 15.8 | > 5 | 631 |  | 250 | 2.51 | 6 |  |  |  |  |  |  | 
